Results on nine compounds are retold here after article PMC7115506 (European Journal of Medicinal Chemistry, 2018).

For series [1], the system named is human leukemia K562 cells. Kind of series: MTT cytotoxic activity assay, K562. The class given is cell-based. The note with it: for IC50: read-out: IC50 K562, MTT, 48 h; for enhancement of potency compared to that of 2d: ratio to 2d, K562. In a few lines: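 K562 cells at 5 × 10^4 cells/ml were plated for 2 h, then exposed to test compound at 10–100,000 nM for 48 h. MTT (5 mg/mL stock) was added for a further 4 h and read on a plate reader. DMSO-treated controls were set as 100% viability. IC50 came from nonlinear regression over three independent assays.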

A further series concerns liver cancer HepG2 cells. Kind of series: MTT cytotoxic activity assay, HepG2. The class given is cell-based, human. To be noted: read-out: IC50 HepG2.
The test system of series [2] is K562 cells. As to the kind of experiment: Flow cytometric analysis of apoptosis. In kind it is cell-based, human. The note with it: 30 nM; 48 h. The procedure, abridged: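 K562 cells (RPMI-1640, 10% FBS) were seeded in six-well plates and given DMSO or test compound at 30 or 300 nM for 0, 6, 12, 24 and 48 h. Cells were washed twice in ice-cold PBS, resuspended in binding buffer, then stained with Annexin V-FITC (10 min) and PI at 50 μg/mL (10 min) at room temperature in the dark. Flow cytometry with quadrant statistics.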
On the technique in general: A flow cytometer gives signals particle by particle.

For series [3], the system named is HepG2 cells. As to the kind of experiment: Wound healing assay. The class given is cell-based, human. The note with it: 48 h, DMSO 184.89 μm.
Series [4] relates to HepG2 cells. Kind of series: Transwell assay. In kind it is cell-based, human. The note with it: 10 nM, 30 nM, 100 nM; 24 h.
The subject of the next series is HUVEC cells. Kind of series: Tube forming assay on Matrigel. In kind it is cell-based, human. To be noted: 10 nM, 30 nM, 100 nM; 12 h.
Series [5] deals with K562 cells. As to the kind of experiment: Morphological changes by microscopy. The class given is cell-based, human. To be noted: 30 nM. The procedure, abridged:
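K562 cells were kept in RPMI-1640 with 10% FBS, 2.05 mM glutamine and 1% penicillin/streptomycin at 37 °C and 5% CO2. They were exposed to test compound at 30 nM, and morphology was compared with DMSO-treated cells.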

Consider “1-(3,5-dimethylbenzyl)-5-(4-methoxyphenyl)indoline-2,3-dione [2p]”, for which the figures for the IC50 (in series [1]; with liver cancer HepG2 cells) were 0.14 ± 0.03 µM and 0.41 ± 0.03 µM, respectively.

Consider “1-(4-methoxybenzyl)-5-(thiophen-3-yl)indoline-2,3-dione [compound 4r]”, for which the IC50 in series [1] worked out at 0.08 ± 0.04 µM; in the series with liver cancer HepG2 cells, 3.67 ± 1.4 µM.

For the compound `COc1ccc(-c2ccc3c(c2)C(=O)C(=O)N3Cc2ccccc2OC)cc1` [2o, 1-(2-methoxybenzyl)-5-(4-methoxyphenyl)indoline-2,3-dione], the “enhancement of potency compared to that of 2d” value in series [1] is 8–25 folds.

Regarding `COc1ccc(-c2ccc3c(c2)C(=O)C(=O)N3Cc2ccc(OC)c(OC)c2)cc1` [2q, 1-(3,4-dimethoxybenzyl)-5-(4-methoxyphenyl)indoline-2,3-dione], in series [1], the “enhancement of potency compared to that of 2d” value was 8–25 folds.

As to `COc1ccc(-c2ccc3c(c2)C(=O)C(=O)N3Cc2ccc3c(c2)OCO3)cc1` [2v, 1-(benzo[d] [1, 3]dioxol-5-ylmethyl)-5-(4-methoxyphenyl)indoline-2,3-dione], the “enhancement of potency compared to that of 2d” value in series [1] is recorded as 8–25 folds.

`COc1ccc(CN2C(=O)C(=O)c3cc(-c4ccc(OC)cc4)ccc32)cc1` [compound 2m, 1-(4-methoxybenzyl)-5-(4-methoxyphenyl)indoline-2,3-dione]: the “enhancement of potency compared to that of 2d” value in series [1] is on record as 8–25 folds. The “apoptotic rate of K562 cells” value in the series on K562 cells [2] worked out at 43.4%. Besides, the results for the “The distance of migration” value in the series with HepG2 cells [3] (10 nM), in the series on HepG2 cells [3] (30 nM) and in the series on HepG2 cells [3] (100 nM) were 162.89 μm, 135.22 μm and 96.24 μm, respectively. Moreover, the “effect on HepG2 cells migration (transwell)” value in the series on HepG2 cells [4] was “could inhibit the HepG2 cells migration and have a dose-dependent inhibitory effect”. For the same compound, the “effect on tube formation of HUVEC cells” value in the series with HUVEC cells was “could inhibit the angiogenesis of HUVEC cells and have a dose-dependent inhibitory effect”. In addition, the “morphological change: elongated cells (G2/M arrest morphology)” value in the series with K562 cells [5] (6 h, vs DMSO-treated cells) was “elongated cells increased significantly”. Besides, the “morphological change: apoptotic cells” value in the series on K562 cells [5] (24 h) is “apoptotic cells were clearly observed”.

As for `COc1ccc(CN2C(=O)C(=O)c3cc(-c4ccc(C(C)(C)C)cc4)ccc32)cc1` [compound 4e, 5-(4-(tert-butyl)phenyl)-1-(4-methoxybenzyl)indoline-2,3-dione], the “drop of cytotoxic activity from that of 4k” value in series [1] (ratio to 4k) was determined as 15 folds.

As to “(Z)-ethyl 2-(1-(4-methoxybenzyl)-5-(4-methoxyphenyl)-2-oxoindolin-3-ylidene)acetate [5d]”, the IC50 was 1.24 ± 0.54 µM in series [1] and 3.39 ± 0.27 µM in the series with liver cancer HepG2 cells.

For “(Z)-methyl 2-(1-(4-methoxybenzyl)-5-(4-methoxyphenyl)-2-oxoindolin-3-ylidene)acetate [5e]”, the results for the IC50 (in series [1]; with liver cancer HepG2 cells) were 1.9 ± 0.14 µM and 4.73 ± 1.24 µM, respectively.

Usually IC50 stands for the concentration needed to halve the response being measured.
